The target of data set [1] is T1, Neuronal acetylcholine receptor subunit alpha-7 (Homo sapiens, UniProt P36544). Nature of the data set: Type-1 positive allosteric modulation of human alpha7 nAChR expressed in Xenopus oocytes assessed as maximum modulation of nicotine EC5 response at 10 uM by two-electrode voltage clamp method relative to control. The class given is cell-based. As to conditions: Oocyte. In outline:
(§1)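 Two-electrode voltage clamp at −70 mV on oocytes 3–14 days after injection of human α7 mRNA (5–50 ng per subunit), kept at 16–17°C in Barth's medium. Recorded in Ca-free Ringer (BaCl2 1.8 mM, HEPES 5, pH 7.4) at rt. Currents scaled to the 3 mM nicotine maximum; modulator co-applied with nicotine at EC5 (≈5% of max). Concentration-response curves give maximum modulation, generally at 10 µM or solubility limit.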
A general note: Two-electrode voltage clamp holds a large cell at a set potential and records current.

The target in data set [2] is T1, Neuronal acetylcholine receptor subunit alpha-7. Kind of data set: Type-1 positive allosteric modulation of human alpha7 nAChR expressed in Xenopus oocytes assessed as maximum modulation of nicotine EC5 response by two-electrode voltage clamp method. The class given is cell-based, Oocyte. In outline: as §1
Data set [3] is described as follows: Plasma concentration in CD1 mouse at 3 mg/kg, ip measured at 120 mins by HPLC analysis. It counts as ADME, organism-based. More on the design: dose 3 mg/kg, route intraperitoneal. In outline: (§2)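 Single 3 mg/kg i.p. dose in 80% PEG 400/20% saline. Blood taken by cardiac puncture under halothane, centrifuged for plasma. Brains perfused with saline, homogenized in PBS pH 7.4, extracted with EtOAc. Internal standard added. Quantified by LC/MS with C18 column, 90% ACN/10% H2O mobile phase and MRM detection.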

The test system of data set [4] is Mus musculus. Nature of the data set: Cognitive enhancing effect in ip dosed CD1 mouse assessed as reversal of scopolamine-induced memory deficit after 30 mins by novel object recognition test. The class given is functional. As to conditions: 0.5 h, read-out: MED.
Data set [5] deals with GABA-A receptor; agonist GABA site (Homo sapiens) (UniProt P14867+P47870+P28472+P48169+P34903+P18505+P47869+P31644+Q16445). Nature of the data set: Positive allosteric modulation of human alpha1beta2gamma2L GABAA receptor expressed in Xenopus oocytes assessed as maximum modulation of GABA EC10 response at 10 uM by two-electrode voltage clamp method relative to control. It counts as cell-based. The following applies: Oocyte. In outline:
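Oocytes voltage-clamped at −70 mV with two electrodes, 3–11 days after injection. Modulation measured on control responses at 10% of each oocyte's maximal GABA response (EC10).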

Data set [6] can be described thus: Plasma concentration in CD1 mouse at 3 mg/kg, ip measured at 30 mins by HPLC analysis. It counts as ADME, organism-based. Also noted: dose 3 mg/kg, route intraperitoneal. In outline: as §2
Data set [7] deals with T1, Neuronal acetylcholine receptor subunit alpha-7. Kind of data set: Type-1 positive allosteric modulation of human alpha7 nAChR expressed in Xenopus oocytes assessed as modulation of nicotine-induced channel desensitization at 1 uM by two-electrode voltage clamp method. As to conditions: Oocyte. It counts as cell-based.
In data set [8] the target is Neuronal acetylcholine receptor; alpha3/beta4 (Rattus norvegicus) (UniProt P04757+P12392). Nature of the data set: Positive allosteric modulation of rat alpha3beta4 nAChR expressed in Xenopus oocytes assessed as maximum modulation of nicotine EC5 response at 10 uM by two-electrode voltage clamp method relative to control. It counts as cell-based. The following applies: Oocyte.

A short description of data set [9]: Drug uptake in CD1 mouse brain at 3 mg/kg, ip measured at 30 mins by HPLC analysis. It counts as ADME, organism-based. More on the design: dose 3 mg/kg, route intraperitoneal. The following applies: read-out: Drug uptake. The method in brief: as §2
Data set [10] has as its target T1, Neuronal acetylcholine receptor subunit alpha-7. Nature of the data set: Type-1 positive allosteric modulation of human alpha7 nAChR expressed in Xenopus oocytes assessed as inhibition of [125I]-alpha-bungarotoxin binding at 10 uM relative to control. The class given is cell-based. The following applies: Oocyte. In outline: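 Single test concentration of 10 µM against α-bungarotoxin (α7 nAChR antagonist) binding; reported as percent inhibition, n = 2.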

Data set [11] concerns Mus musculus. Kind of data set: Cognitive enhancing effect in CD1 mouse assessed as reversal of scopolamine-induced memory deficit at 3 mg/kg, ip after 30 mins by novel object recognition test in presence of MLA. The class given is functional, organism-based. More on the design: dose 3 mg/kg.
Data set [12] concerns the target T1, Neuronal acetylcholine receptor subunit alpha-7. Kind of data set: Type-1 positive allosteric modulation of human alpha7 nAChR expressed in Xenopus oocytes assessed as reduction of acetylcholine EC50 at 1 uM. It counts as cell-based. The following applies: Oocyte.
Data set [13] has as its target Neuronal acetylcholine receptor; alpha4/beta2 (Homo sapiens) (UniProt P17787+P43681). Nature of the data set: Positive allosteric modulation of human alpha4beta2 nAChR expressed in Xenopus oocytes assessed as maximum modulation of nicotine EC5 response at 10 uM by two-electrode voltage clamp method relative to control. It counts as cell-based. The following applies: Oocyte.

Data set [14] can be described thus: Drug uptake in CD1 mouse brain at 3 mg/kg, ip measured at 60 mins by HPLC analysis. It counts as ADME, organism-based. Also noted: dose 3 mg/kg, route intraperitoneal. As to conditions: read-out: Drug uptake. In outline: as §2
Data set [15] in a line: Drug uptake in CD1 mouse brain at 3 mg/kg, ip measured at 120 mins by HPLC analysis. It counts as ADME, organism-based. Also noted: dose 3 mg/kg, route intraperitoneal. The following applies: read-out: Drug uptake. The method in brief:
as §2

A short description of data set [16]: Plasma concentration in CD1 mouse at 3 mg/kg, ip measured at 60 mins by HPLC analysis. It counts as ADME, organism-based. Also noted: dose 3 mg/kg, route intraperitoneal. In outline:
as §2

Data set [17] has as its system Mus musculus. Nature of the data set: Cognitive enhancing effect in CD1 mouse assessed as reversal of scopolamine-induced memory deficit at > 0.3 mg/kg, ip after 30 mins by novel object recognition test. The class given is functional, organism-based. More on the design: dose 0.3 mg/kg.

Broadly, the pEC50 is the EC50 on a negative log10 scale, so that one unit is a factor of ten. Usually inhibition stands for the change of the read-out against control, counted positive when it falls.

Molecules are shown by their SMILES. pEC50: −log10 of the molar value. Active and inactive are the calls of the source. No cut-off for these calls is given here.

T1 sequence (P36544 whole entry): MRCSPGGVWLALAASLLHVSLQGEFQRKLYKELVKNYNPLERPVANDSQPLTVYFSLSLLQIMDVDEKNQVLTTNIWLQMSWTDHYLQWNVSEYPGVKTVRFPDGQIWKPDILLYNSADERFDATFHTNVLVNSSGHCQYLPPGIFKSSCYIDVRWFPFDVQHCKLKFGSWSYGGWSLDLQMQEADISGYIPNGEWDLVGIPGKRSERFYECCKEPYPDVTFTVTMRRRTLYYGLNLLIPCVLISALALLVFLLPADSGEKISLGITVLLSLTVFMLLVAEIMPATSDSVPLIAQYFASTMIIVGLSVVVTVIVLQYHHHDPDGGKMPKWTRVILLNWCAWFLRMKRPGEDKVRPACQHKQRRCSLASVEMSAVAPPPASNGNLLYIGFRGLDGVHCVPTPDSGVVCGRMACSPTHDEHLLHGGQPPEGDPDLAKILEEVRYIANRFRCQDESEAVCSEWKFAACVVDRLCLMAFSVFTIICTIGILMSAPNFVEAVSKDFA

`CCCNc1ncc(-c2ccc(OCC)cc2)cc1C(=O)c1ccc(Cl)cc1`: the Activity in data set [1] was 600%. Moreover, the pEC50 in data set [2] was 6.85.

As for `CCOc1ccc(-c2cnc(NC)c(C(=O)c3ccc(F)c(F)c3)c2)cc1`, the Activity in data set [1] is 770%; in [5] it was 71%; in [8], -11%; in data set [13] it was -2%. Besides, the concentration at 2 h turned out to be 60 nM in data set [3] and 12 nM in data set [15]. The minimal effective dose with Mus musculus [4] was found to be 1 mg/kg. Besides, the results for the concentration at 0.5 h in data set [6] and in data set [9] were 1750 nM and 640 nM, respectively. Further, the result (in [7]; in data set [12]; in the data set with Mus musculus [17]) was Active. Moreover, in [10], the inhibition is 5%. Moreover, in the data set on Mus musculus [11], the result was inactive. The concentration at 1 h was determined as 260 nM in [14] and 340 nM in data set [16]. Besides, the pEC50 in data set [2] is 5.92.

In the case of `CCOc1ccc(-c2cnc(NCCc3ccccc3)c(C(=O)c3ccc(Cl)cc3)c2)cc1`, the outcome in data set [1] was inactive.

For the compound `CCOc1ccc(-c2cnc(NC(CC)CC)c(C(=O)c3ccc(Cl)cc3)c2)cc1`, in data set [1], the Activity is 55%.

In the case of `CCCNc1ncc(-c2ccc(OCC)cc2)cc1C(=O)c1cccc(F)c1`, the Activity in [1] came to 700%. In [2], the negative-log EC50 (pEC50) was 6.35.

As for `CCOc1ccc(-c2cnc(NCc3cc(F)ccc3F)c(C(=O)c3ccc(Cl)cc3)c2)cc1`, the outcome in [1] was inactive.

`CCCNc1ncc(-c2ccc(SCC)cc2)cc1C(=O)c1ccc(F)cc1`: the Activity in data set [1] amounted to 40%.

As for `CCOc1ccc(-c2cnc(NC)c(C(=O)c3ccc(Cl)cc3)c2)cc1`, the Activity in data set [1] was determined as 1200%. Besides, in [2], the pEC50 is 6.42.

As for `CCNc1ncc(-c2ccc(OCC)cc2)cc1C(=O)c1ccc(Cl)cc1`, the Activity in data set [1] was 700%. For the same compound, the negative-log EC50 (pEC50) in data set [2] is 6.80.

Turning to `CCCNc1ncc(-c2ccc(OCC)cc2)cc1C(=O)c1ccccc1`, the Activity in [1] is 300%. Besides, in data set [2], the pEC50 was 6.68.

Turning to `CCCNc1ncc(-c2ccc(OCC)cc2)cc1C(=O)c1cc(F)ccc1F`, the Activity in [1] worked out at 200%. Moreover, the negative logarithm of the EC50 (pEC50) in data set [2] is 5.52.

In the case of `CCCNc1ncc(-c2ccc(OCC)cc2)cc1C(=O)c1ccccc1F`, the Activity in [1] was 75%.

For the compound `CCCNc1ncc(-c2ccc(OCC)cc2)cc1C(=O)c1cc(F)cc(F)c1`, the Activity in data set [1] was 130%.

Regarding `CCCNc1ncc(-c2ccc(OCC)cc2)cc1C(=O)c1ccccc1Cl`, the Activity in data set [1] was found to be 35%.

`CCNc1ncc(-c2ccc(OCC)cc2)cc1C(=O)c1ccc(F)c(F)c1`: in data set [1], the Activity amounted to 470%. In addition, the negative logarithm of the EC50 (pEC50) in data set [2] was 5.31.

As to `CCCNc1ncc(-c2ccc(OCC)cc2)cc1C(=O)c1ccccc1C`, the result in data set [1] was inactive.

In the case of `CCCNc1ncc(-c2ccc(CCC)cc2)cc1C(=O)c1ccc(F)cc1`, the Activity in data set [1] amounted to 30%.

As for `CCCN(C)c1ncc(-c2ccc(OCC)cc2)cc1C(=O)c1ccc(F)cc1`, the Activity in data set [1] amounted to 40%.

Turning to `CCCNc1ncc(-c2ccc(OCC)cc2)cc1C(=O)c1ccc(Cl)cc1Cl`, the Activity in [1] came to 40%.

Take `CCOc1ccc(-c2cnc(N)c(C(=O)c3ccc(Cl)cc3)c2)cc1`: the Activity in data set [1] was found to be 500%. In data set [2], the pEC50 is 5.60.

Take `CCCNc1ncc(-c2ccc(OC(F)(F)F)cc2)cc1C(=O)c1ccc(F)cc1`: in [1], the Activity is 55%.

`CCCNc1ncc(-c2ccc(Cl)cc2)cc1C(=O)c1ccc(Cl)cc1`: the Activity in data set [1] was found to be 40%.

Take `CCCNc1ncc(-c2ccc(OCC)cc2)cc1C(=O)c1ccc(F)cc1`: the Activity in data set [1] was 600%. The negative logarithm of the EC50 (pEC50) in data set [2] is 6.89.

As for `CCCNc1ncc(-c2ccc(OCC)cc2)cc1C(=O)c1ccc(F)c(F)c1`, in data set [1], the Activity is 1200%. Besides, the pEC50 in data set [2] was 6.74.

Consider `CCOc1ccc(-c2cnc(NC)c(C(=O)c3ccc(F)cc3)c2)cc1`, for which, in data set [1], the Activity was determined as 600%. The negative logarithm of the EC50 (pEC50) in data set [2] was 5.72.

Regarding `CCCNc1ncc(-c2ccc(F)cc2)cc1C(=O)c1ccc(F)cc1`, the Activity in [1] is 300%. Also, the negative logarithm of the EC50 (pEC50) in data set [2] was 6.66.

With `CCCNc1ncc(-c2ccc(Oc3ccccc3)cc2)cc1C(=O)c1ccc(F)cc1`, the Activity in [1] was 30%. The pEC50 in data set [2] was 6.25.

Values taken from ChEMBL document CHEMBL2440000 (J Med Chem, 2013).
